Reference: ChEMBL document CHEMBL2046381, “Defining the mechanism of action and enzymatic selectivity of psammaplin A against its epigenetic targets” (J Med Chem, 2012)
pIC50: −log10 of the molar value. Calls of active or inactive are those of the source. The rule behind the calls is not given here.

What was measured:
MCF7 [1] = experiment: Growth inhibition of human MCF7 cells after 96 hrs by sulphorhodamine B assay; format: functional; conditions: MCF7, 96 h
In short: (§1)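 SRB growth assay; MCF7 and WI38 seeded 4000 cells/well, A549 2000 cells/well, attached overnight, then exposed to freshly made drug solutions (0.1 to 50 μM) for 96 h. Fixed with cold 10% TCA, stained with 0.4% SRB; absorbance at 540 nm as percent of untreated control, IC50 from mean absorbance.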

[2] = target: T1, Protein deacetylase HDAC6 (Homo sapiens) (UniProt Q9UBN7); experiment: Inhibition of HDAC6 in human MCF7 cells assessed as change in tubulin acetylation level at 5 uM after 24 hrs by Western blot analysis; format: cell-based
T1 sequence (whole entry): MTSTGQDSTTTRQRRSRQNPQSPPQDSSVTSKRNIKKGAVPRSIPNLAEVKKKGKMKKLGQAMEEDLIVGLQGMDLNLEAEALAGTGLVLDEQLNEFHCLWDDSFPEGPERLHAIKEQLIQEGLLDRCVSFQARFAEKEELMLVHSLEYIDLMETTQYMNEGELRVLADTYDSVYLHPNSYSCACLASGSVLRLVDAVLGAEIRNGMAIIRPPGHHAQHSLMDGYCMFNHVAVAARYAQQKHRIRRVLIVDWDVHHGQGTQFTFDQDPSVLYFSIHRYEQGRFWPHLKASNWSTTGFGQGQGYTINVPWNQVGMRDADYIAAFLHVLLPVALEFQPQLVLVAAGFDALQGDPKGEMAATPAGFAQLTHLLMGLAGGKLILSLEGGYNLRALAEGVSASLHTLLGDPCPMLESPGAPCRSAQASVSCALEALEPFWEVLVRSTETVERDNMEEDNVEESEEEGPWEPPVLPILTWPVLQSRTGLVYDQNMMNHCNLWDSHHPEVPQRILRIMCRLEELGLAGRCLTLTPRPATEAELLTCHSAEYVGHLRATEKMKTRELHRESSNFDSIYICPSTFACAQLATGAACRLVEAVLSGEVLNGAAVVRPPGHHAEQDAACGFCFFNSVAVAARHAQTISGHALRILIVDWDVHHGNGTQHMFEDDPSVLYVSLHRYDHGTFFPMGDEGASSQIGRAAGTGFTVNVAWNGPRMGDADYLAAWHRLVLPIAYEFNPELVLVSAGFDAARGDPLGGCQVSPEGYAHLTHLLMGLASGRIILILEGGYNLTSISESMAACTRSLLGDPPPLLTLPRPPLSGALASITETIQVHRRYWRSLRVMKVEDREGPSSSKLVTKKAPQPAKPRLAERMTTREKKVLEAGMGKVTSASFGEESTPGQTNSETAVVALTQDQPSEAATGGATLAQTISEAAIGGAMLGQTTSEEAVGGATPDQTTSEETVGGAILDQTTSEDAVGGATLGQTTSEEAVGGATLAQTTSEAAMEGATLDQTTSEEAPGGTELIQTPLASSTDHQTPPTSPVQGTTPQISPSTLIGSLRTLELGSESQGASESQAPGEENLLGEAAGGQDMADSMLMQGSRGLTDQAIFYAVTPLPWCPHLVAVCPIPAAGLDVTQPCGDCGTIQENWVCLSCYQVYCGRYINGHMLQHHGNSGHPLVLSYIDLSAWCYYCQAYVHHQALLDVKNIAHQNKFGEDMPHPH
In short: (§2)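 MCF7 cells (5 × 10^6 per T75 flask) treated 24 h, harvested by trypsinization, lysed in RIPA on ice; 50 μg total protein resolved on 12% SDS-PAGE, transferred to nitrocellulose and probed for histone, acetylated histone, tubulin, acetylated tubulin, p21 and actin. Untreated cells as negative control.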

MCF7 [3] = experiment: Inhibition of Class 1 histone deacetylase in human MCF7 cells assessed as up-regulation of p21 protein level at 5 uM after 24 hrs by Western blot analysis; format: cell-based; in short: as §2
[4] = Inhibition of HDAC in cell extract based assay
A549 = experiment: Growth inhibition of human A549 cells after 96 hrs by sulphorhodamine B assay; format: functional; conditions: A549, 96 h; in short: as §1
Bacteria [5] = experiment: Inhibition of bacterial DNA cytosine-C5 methyltransferase, M.SssI at 50 uM
In short: (§3)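 One unit M.SssI with 1 μg bacteriophage λ DNA in NEBuffer2 (pH 7.9, 1 mM DTT) plus 160 μM SAM, ±inhibitor, 2 h at 37 °C; heat-inactivated 65 °C 20 min. Methylation read by BstUI digestion (10 units, 1 h 60 °C) and 1.5% agarose gel electrophoresis; run four times with positive and negative controls.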

[6] = Growth inhibition of human WI38 cells after 96 hrs by sulphorhodamine B assay; format: cell-based; conditions: WI-38 cells; in short: as §1
[7] = target: DNA (cytosine-5)-methyltransferase 1 (Homo sapiens, UniProt P26358); experiment: Inhibition of semi-purified DNMT1
Bacteria [8] = experiment: Inhibition of bacterial DNA cytosine-C5 methyltransferase, M.SssI at 5 uM; in short: as §3
Histone deacetylase 1 = Histone deacetylase 1 (Homo sapiens, UniProt Q13547); experiment: Inhibition of HDAC1 in human MCF7 cells assessed as up-regulation of acetylated histone H3 protein level at 5 uM after 24 hrs by Western blot analysis; format: cell-based; in short: as §2
Sequence of Histone deacetylase 1 (Q13547 whole entry): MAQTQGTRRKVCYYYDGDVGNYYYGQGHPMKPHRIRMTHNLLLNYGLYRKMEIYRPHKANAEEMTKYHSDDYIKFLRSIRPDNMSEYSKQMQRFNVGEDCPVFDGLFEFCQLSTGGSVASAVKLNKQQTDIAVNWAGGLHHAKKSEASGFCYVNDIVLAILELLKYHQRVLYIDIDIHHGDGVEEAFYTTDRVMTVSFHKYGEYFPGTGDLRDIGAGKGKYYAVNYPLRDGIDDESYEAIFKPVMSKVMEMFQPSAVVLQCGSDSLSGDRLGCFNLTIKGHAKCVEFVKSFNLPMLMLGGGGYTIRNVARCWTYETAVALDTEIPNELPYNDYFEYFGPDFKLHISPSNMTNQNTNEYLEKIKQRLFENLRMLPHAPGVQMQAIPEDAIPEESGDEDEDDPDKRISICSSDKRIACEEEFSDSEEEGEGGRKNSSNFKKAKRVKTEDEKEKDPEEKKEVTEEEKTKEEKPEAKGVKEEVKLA

Sequence of DNA (cytosine-5)-methyltransferase 1 (P26358 whole entry): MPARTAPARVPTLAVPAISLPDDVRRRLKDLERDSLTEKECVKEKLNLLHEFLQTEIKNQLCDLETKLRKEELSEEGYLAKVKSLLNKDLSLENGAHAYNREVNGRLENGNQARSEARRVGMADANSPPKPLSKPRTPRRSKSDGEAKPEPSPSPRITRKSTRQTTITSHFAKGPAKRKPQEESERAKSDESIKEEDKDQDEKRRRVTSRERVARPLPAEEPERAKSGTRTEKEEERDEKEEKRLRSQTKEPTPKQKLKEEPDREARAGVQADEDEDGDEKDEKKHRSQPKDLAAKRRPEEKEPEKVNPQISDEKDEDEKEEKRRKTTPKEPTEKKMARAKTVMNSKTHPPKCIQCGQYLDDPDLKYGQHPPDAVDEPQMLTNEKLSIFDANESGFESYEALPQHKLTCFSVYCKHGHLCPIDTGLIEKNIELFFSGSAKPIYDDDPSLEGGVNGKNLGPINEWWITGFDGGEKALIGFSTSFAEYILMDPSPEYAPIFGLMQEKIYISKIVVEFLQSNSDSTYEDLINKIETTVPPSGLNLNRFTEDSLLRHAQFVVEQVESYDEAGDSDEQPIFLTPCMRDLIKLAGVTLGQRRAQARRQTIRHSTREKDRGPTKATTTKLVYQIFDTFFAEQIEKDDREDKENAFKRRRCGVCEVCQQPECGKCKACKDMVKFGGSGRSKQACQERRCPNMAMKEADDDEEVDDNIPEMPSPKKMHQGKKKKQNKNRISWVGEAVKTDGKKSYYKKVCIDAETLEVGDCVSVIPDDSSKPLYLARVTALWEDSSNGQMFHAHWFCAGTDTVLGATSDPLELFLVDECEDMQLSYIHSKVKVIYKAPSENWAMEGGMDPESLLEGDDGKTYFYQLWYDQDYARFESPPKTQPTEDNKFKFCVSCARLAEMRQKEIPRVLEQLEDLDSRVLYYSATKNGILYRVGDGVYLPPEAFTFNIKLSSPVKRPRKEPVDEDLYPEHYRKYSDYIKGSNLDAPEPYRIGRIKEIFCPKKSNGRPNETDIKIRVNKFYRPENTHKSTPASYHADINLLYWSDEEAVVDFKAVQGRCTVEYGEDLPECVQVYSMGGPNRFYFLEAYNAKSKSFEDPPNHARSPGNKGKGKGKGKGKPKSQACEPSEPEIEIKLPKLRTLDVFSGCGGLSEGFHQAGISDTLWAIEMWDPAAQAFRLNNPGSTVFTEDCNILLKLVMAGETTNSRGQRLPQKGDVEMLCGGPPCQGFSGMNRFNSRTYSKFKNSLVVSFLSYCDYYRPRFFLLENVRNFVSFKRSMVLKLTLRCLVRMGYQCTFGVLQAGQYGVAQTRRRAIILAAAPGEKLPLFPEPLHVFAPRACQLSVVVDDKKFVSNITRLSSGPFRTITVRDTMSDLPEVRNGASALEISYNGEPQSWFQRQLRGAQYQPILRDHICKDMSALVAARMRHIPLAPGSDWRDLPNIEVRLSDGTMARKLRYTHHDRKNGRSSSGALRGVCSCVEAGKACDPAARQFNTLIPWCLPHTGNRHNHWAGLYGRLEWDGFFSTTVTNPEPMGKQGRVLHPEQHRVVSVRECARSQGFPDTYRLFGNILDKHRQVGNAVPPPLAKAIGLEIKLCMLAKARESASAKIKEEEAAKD

- GI50 (MCF7 [1]): 1270 nM
- inhibition [2]: inactive
- pIC50 [4]: 8.38
- GI50 (A549): 7500 nM
- inhibition (Bacteria [5]): Active
- pIC50 [7]: 7.73
- inhibition (Bacteria [8]): Active
- inhibition (Histone deacetylase 1): Active
Compound: O=C(NCCSSCCNC(=O)/C(Cc1ccc(O)c(Br)c1)=N/O)/C(Cc1ccc(O)c(Br)c1)=N/O [PSAMMAPLIN A]
- inhibition (MCF7 [3]): Active
- GI50 at 96 h [6]: 3440 nM
